An excerpt weighted towards active compounds, which were near 2.9% of everything screened.
FID counter: fluorescent intercalator displacement, NS3 helicase counter-screen | 0.17% of 290,000 active | DNA fluorescent intercalator displacement, fluorescence | inhibition, % at 7.9 µM; in the data active = inhibition above about 37%;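 also: higher means more ethidium bromide displaced from hairpin DNA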
NALP1 inh: inhibitors of NALP1 inflammasome in yeast. inhibition, % at 10 µM. 0.61% of 280,000 active. AID 2071. S. cerevisiae NALP1/ASC/caspase-1 growth, X-gal OD620, 72 h; in the data active = inhibition mostly above about 24%, no sharp cut-off; inactive = mostly below about 32%
SUMO Mot1 rescue: SUMOylation pathway inhibition by Mot1-301 growth rescue; AID 2716; 1% of 320,000 active; S. cerevisiae Mot1-301 growth rescue, ATP luminescence, 38.5C; percent above DMSO median, 100 means doubled; growth rescue, % at 18.8 µM;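 active = every valid replicate shows activation above 250% relative to neutral control wells; inactive = the rest, any valid replicate at or below 250%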
IMP-1 inhibitor: blocks Pseudomonas aeruginosa IMP-1 metallo-beta-lactamase | purified IMP-1, nitrocefin hydrolysis, epi-absorbance fluorescence | inhibition, % at 5.6 µM | 0.45% of 290,000 active | AID 1556;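 active = inhibition above the mean plus 3 SD of all compounds in the same screening run, cut at about 4.5% in these data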
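Assay system: purified IMP-1; Quantity: IMP-1 0.2 nM before substrate addition; Medium: HEPES buffer pH 7.1 with ZnSO4 and Brij 35; Incubation: 15 min enzyme–compound preincubation, then 25 min nitrocefin reaction, 25 °C; Signal: fluorescence quenching readout, ex 480/em 530 nm; Controls: DMSO with and without IMP-1; Repeats: singlicate testing.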
VIM-2 inh: inhibitors of Pseudomonas aeruginosa VIM-2 metallo-beta-lactamase; purified VIM-2, nitrocefin hydrolysis, epi-absorbance fluorescence; inhibition, % at 5.6 µM; 0.89% of 290,000 active;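 active = inhibition above the mean of all tested compounds plus 3 SD, cutoff set per screening run, cut at about 7.5% in these data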;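 also: red hydrolysis product quenches plate fluorescence so inhibitors raise well fluorescence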
SUMO HTRF inh: blocks human SUMOylation mediated by UBC9. AID 2006. 0.36% of 290,000 active. HTRF SUMOylation assay, SAE1/SAE2 + UBC9, in vitro. inhibition, % at 35 µM. P63279; in the data active = inhibition above about 50%, passing the limit was not always enough; inconclusive = no clear call, values can overlap the other calls
Target sequence (P63279 whole entry, looked up): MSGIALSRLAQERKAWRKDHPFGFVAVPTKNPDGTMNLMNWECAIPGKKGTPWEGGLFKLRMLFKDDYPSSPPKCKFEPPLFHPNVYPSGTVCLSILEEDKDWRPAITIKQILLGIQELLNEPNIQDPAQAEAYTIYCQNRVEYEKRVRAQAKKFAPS
A number is an active result; - = inactive; ? = inconclusive; . = no result shown.

SMILES	FID counter	NALP1 inh	SUMO Mot1 rescue	IMP-1 inhibitor	VIM-2 inh	SUMO HTRF inh
O=C(Nc1ccc(F)cc1F)c1ccc2c(c1)[nH]c(=O)n2Cc1ccc(F)cc1	-	-	-	-	-	-
Cc1cccc(-c2nnc(SCC(=O)NC3CC3)n2C)c1	-	28	-	-	-	-
Cc1ccnc2nc(C(=O)OCC(=O)c3ccccc3)nn12	.	.	-	.	.	.
Cc1sc(N)nc1-c1ccc(Oc2ccccc2)cc1	-	95	-	-	-	-
O=C1OCCC1Sc1nnc(-c2cccnc2)n1-c1ccccc1F (stereo not drawn)	-	-	-	-	-	-
Cc1cc(C)nc(N/N=C/c2cc(Br)ccc2O)n1	-	-	.	-	-	-
COc1ccccc1-c1ccc(/C=C2\C=CC(=O)O2)o1	-	-	-	5.4	-	-
N#Cc1c2nc3ccccc3nc2n2cc(NC(=O)c3ccc(F)cc3)ccc12	-	-	.	-	-	.
O=C(CCn1c(=O)oc2ccccc21)Nc1cccc([N+](=O)[O-])c1	-	-	-	-	-	-
Cc1cc(N2CCN(C(c3ccccc3)c3ccccc3)CC2)n2ncnc2n1	-	.	-	-	-	-
CCN(C(=O)c1cccc(NC(=O)c2ccccc2)c1)C1CCCCC1	-	-	-	-	-	-
COc1ccc(CC(=O)NNC(=O)c2cccnc2)cc1OC	-	-	-	-	-	-
O=[N+]([O-])c1cccc(N=NN(CCO)c2cccc([N+](=O)[O-])c2)c1	-	-	-	-	-	-
CCOc1ccc(N/C=C/C(=O)c2ccccc2)c([N+](=O)[O-])c1	-	51	-	-	-	-
C#CCOCCOCCOCCNc1nc(N2CCN(C(=O)[C@H]([C@@H](C)CC)n3cc(CCCN=C(N)N)nn3)CC2)nc(N2CCN(C(=O)[C@H]([C@@H](C)CC)n3cc(CCCN=C(N)N)nn3)CC2)n1	43	-	.	-	-	-
O=C(COc1ccc2oc(-c3ccco3)cc(=O)c2c1)N1CCCCC1	-	-	-	-	-	52
Cc1ccc(NS(=O)(=O)c2ccc(C(=O)NCc3ccc(S(N)(=O)=O)cc3)cc2)cc1	.	.	-	.	.	.
Cc1cc(NC(=O)CSc2nnc(-c3c[nH]c4ccccc34)n2C)no1	-	-	-	-	-	-
C=CCc1ccc(OCCOc2cccc3ccc(C)nc23)c(OC)c1	-	-	-	-	-	-
CN(C)CCCNC(=O)/C(=C\c1ccc(-c2ccc(Br)cc2)o1)NC(=O)c1ccccc1	-	-	-	-	-	-
Cc1cc(NC(=O)Cn2c(=O)n(Cc3ccccc3)c(=O)c3ccccc32)no1	-	-	-	-	-	52
Fc1ccc(C2CCCN2Cc2nc(Cc3ccccc3F)no2)cc1 (stereo not drawn)	-	24	-	-	-	-
Clc1ccc(/C(Cc2nc3ccccc3[nH]2)=N\Nc2ccccc2)cc1	-	28	-	-	-	-
COCCCNCCCOc1ccc(C(C)(C)c2ccccc2)cc1	-	-	-	-	-	-
Cc1ccc(-c2cc(C(F)F)n3ncc(C(=O)N4CCCCC4c4cccnc4)c3n2)cc1 (stereo not drawn)	-	-	548	-	-	-
SMILES	FID counter	NALP1 inh	SUMO Mot1 rescue	IMP-1 inhibitor	VIM-2 inh	SUMO HTRF inh
CCOC(=O)Cn1c(-c2ccccc2)nc2ccccc2c1=O	-	-	-	-	-	-
NC(=S)n1[nH]c(-c2ccc([N+](=O)[O-])cc2)c(N=Nc2cccc([N+](=O)[O-])c2)c1=O	-	-	.	-	-	59
O=C(CSc1nc2[nH]ncc2c(=O)[nH]1)NCCc1ccccc1	-	-	-	-	-	-
COc1ccc(C(O)Cn2c(=N)n(CCCN(C)C)c3ccccc32)cc1 (stereo not drawn)	38	-	-	-	-	-
C=CCNc1nc(Nc2cc(Cl)ccc2OC)nc(OC)n1	-	25	-	-	-	-
COC(=O)c1cc(N2C(=O)C3C(C2=O)C2(C)C=CC3(C)O2)ccc1Cl (stereo not drawn)	-	-	425	-	-	-
CCCOc1ccc(-c2nc(=S)[nH][nH]2)cc1	-	-	-	35	-	-
CCOc1cccc2cc(-c3nnc(NCc4ccco4)s3)c(=O)oc12	-	-	-	-	-	61
O=C(COc1ccc2c3c(c(=O)oc2c1)CCC3)N1CCCCC1	-	-	-	-	12	-
COc1ccc(C2C(C#N)=C(N)N(c3sc4c(c3C#N)CCCC4)C3=C2C(=O)CC(C)(C)C3)cc1OC (stereo not drawn)	-	-	-	-	-	-
Cc1ccc(-c2nnc3c4ccccc4c(C)nn23)cc1S(=O)(=O)N1CCN(C)CC1	-	.	-	-	12	.
Cc1nn(-c2ccccc2)c2c1C(c1c(C)[nH]c(C#N)c1C)C(C#N)=C(N)O2 (stereo not drawn)	-	-	-	-	-	75
O=c1c2cc(N3CCOCC3)ccc2[nH]c(=S)n1Cc1ccccc1Cl	-	-	-	-	-	-
COc1ccccc1N1C(=O)CC(Sc2n[nH]c(-c3cccc(C)c3)n2)C1=O (stereo not drawn)	-	73	-	-	-	-
Cc1ccc(C(=O)N/C(=C\c2ccc(-c3ccc(Cl)cc3)o2)C(=O)NCCCN(C)C)cc1	53	-	-	-	-	-
CCCCN(C)CCNC(=O)c1cn(C)c(=O)c2c1c1ccccc1n2C	-	42	-	-	-	-
O=C(CCC(=O)Nc1ccc(F)cc1)N/N=C/c1ccccc1O	-	-	-	-	-	-
CC(=O)N1CCN(c2ccc(Nc3nc(C)nc4c3oc3ccccc34)cc2)CC1	.	.	-	.	.	.
Clc1ccc(SCCOCCN2CCc3ccccc3C2)cc1	-	-	270	-	-	-
O=C(COc1ccc2c3c(c(=O)oc2c1)CCCC3)N1C[C@H]2C[C@@H](C1)c1cccc(=O)n1C2	-	-	-	-	9.1	-
COc1ccc(-c2csc(NC(=O)c3ccccc3NS(=O)(=O)c3ccc(F)c(F)c3)n2)cc1	-	-	-	-	-	67
Nc1nc(N)nc(-c2ccc(Oc3ccccc3)cc2)n1	-	-	-	-	-	-
Cc1cc([N+](=O)[O-])ccc1NC(=O)CSc1nncn1-c1ccccn1	-	-	737	-	-	-
O=c1[nH]c(C(F)(F)F)nc2c1nnn2Cc1ccccc1F	-	-	-	-	-	-
O=C(OCCN1C(=O)c2ccccc2C1=O)c1ccco1	-	-	-	-	-	-
CCCCS(=O)(=O)N1CCCC(C(=O)Oc2ccc(Cl)cc2)C1 (stereo not drawn)	-	-	-	6.0	-	-
S=c1nc(-c2ccc(Cl)cc2)[nH][nH]1	-	.	-	-	-	-
